What was measured:
Adenosine receptor A1 = biological target: T1, Adenosine receptor A1 (Bos taurus, UniProt P28190); assay: Displacement of [3H]DPCPX from bovine cerebral cortex adenosine A1 receptor; format: tissue-based
T1 sequence (P28190 whole entry): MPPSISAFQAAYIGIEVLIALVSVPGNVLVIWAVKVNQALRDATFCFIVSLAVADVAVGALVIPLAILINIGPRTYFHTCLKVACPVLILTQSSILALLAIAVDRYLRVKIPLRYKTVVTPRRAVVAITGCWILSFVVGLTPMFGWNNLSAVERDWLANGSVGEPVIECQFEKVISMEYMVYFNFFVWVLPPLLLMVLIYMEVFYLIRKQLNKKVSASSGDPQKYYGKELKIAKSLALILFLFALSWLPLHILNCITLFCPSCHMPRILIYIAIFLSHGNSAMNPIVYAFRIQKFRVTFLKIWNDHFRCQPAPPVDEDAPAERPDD
How it was run: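 Nonspecific binding defined with CPA. Reaction stopped by dilution with ice-cold 50 mM Tris-HCl, then GF/C filtration and three washes. Bound radioactivity counted by liquid scintillation. Each test repeated until at least three consistent results were obtained and averaged for Ki.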

[1] = biological target: T2, Adenosine receptor A3 (Homo sapiens) (UniProt P0DMS8); assay: Displacement of [3H]NECA from human recombinant adenosine A3 receptor expressed in CHO cells at 1 uM; format: cell-based
T2 sequence (whole entry): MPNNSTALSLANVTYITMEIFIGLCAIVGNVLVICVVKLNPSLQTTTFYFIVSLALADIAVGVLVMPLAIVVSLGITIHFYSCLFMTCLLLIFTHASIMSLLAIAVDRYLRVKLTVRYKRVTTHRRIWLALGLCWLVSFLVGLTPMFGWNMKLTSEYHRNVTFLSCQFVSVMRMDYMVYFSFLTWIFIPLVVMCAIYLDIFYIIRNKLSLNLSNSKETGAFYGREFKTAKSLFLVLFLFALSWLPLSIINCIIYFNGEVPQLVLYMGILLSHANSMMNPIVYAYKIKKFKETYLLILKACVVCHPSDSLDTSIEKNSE
How it was run: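 Membranes from CHO cells expressing recombinant human A3 receptor incubated 120 min at 25 °C with 6 nM [3H]NECA and a single compound concentration, in duplicate, in Tris-HCl buffer. Nonspecific binding defined with R-PIA. Percent inhibition of specific binding recorded.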

[2] = biological target: Adenosine receptor A2a (Homo sapiens) (UniProt P29274); assay: Displacement of [3H]ZM-241385 from human recombinant adenosine A2A receptor expressed in CHO cells at 1 uM; format: cell-based
How it was run: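 Membranes from CHO cells expressing recombinant human A2A receptor incubated 120 min at 25 °C with 4 nM [3H]ZM241385 and a single compound concentration, in duplicate, in Tris-HCl buffer. Nonspecific binding defined with NECA. Percent inhibition of specific binding recorded.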

Chain of Adenosine receptor A2a (Homo sapiens) (P29274 whole entry): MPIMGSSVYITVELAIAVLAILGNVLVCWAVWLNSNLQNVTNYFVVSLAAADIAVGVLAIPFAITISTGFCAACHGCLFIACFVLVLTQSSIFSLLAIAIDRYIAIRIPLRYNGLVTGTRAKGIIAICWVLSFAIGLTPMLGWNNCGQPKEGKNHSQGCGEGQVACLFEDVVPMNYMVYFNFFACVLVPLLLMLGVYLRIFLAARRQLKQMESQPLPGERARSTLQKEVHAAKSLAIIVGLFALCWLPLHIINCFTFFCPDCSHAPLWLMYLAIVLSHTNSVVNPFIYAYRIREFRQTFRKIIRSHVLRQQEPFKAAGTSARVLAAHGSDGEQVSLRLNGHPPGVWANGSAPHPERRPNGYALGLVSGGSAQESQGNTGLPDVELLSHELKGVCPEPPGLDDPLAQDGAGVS

| Ki (Adenosine receptor A1) | inhibition [1] | inhibition [2] | SMILES |
| --- | --- | --- | --- |
| 25 nM | < 50% | < 50% | CNc1nc(-c2ccccc2)nc2c1nnn2Cc1ccccc1F |
| 11 nM | < 50% | < 50% | CCCCNc1nc(-c2ccccc2)nc2c1nnn2Cc1ccccc1 |
| 11 nM | < 50% | < 50% | CCNc1nc(-c2ccccc2)nc2c1nnn2Cc1ccccc1F |
| 4.3 nM | < 50% | < 50% | CCCCNc1nc(-c2ccccc2)nc2c1nnn2Cc1ccccc1F |
| 79 nM | < 50% | < 50% | CCCCNc1nc(-c2ccccc2)nc2c1nnn2Cc1ccccc1Cl |
| 13.2 nM | < 50% | < 50% | CCCCCCNc1nc(-c2ccccc2)nc2c1nnn2Cc1ccccc1 |
| 15 nM | < 50% | < 50% | Fc1ccccc1Cn1nnc2c(NC3CC3)nc(-c3ccccc3)nc21 |
| – | < 50% | < 50% | CCCNc1nc(-c2ccccc2)nc2c1nnn2Cc1ccccc1C(F)(F)F |
| 14.9 nM | < 50% | < 50% | CNc1nc(-c2ccccc2)nc2c1nnn2Cc1ccccc1C(F)(F)F |
| 6.7 nM | < 50% | < 50% | Fc1ccccc1Cn1nnc2c(NC3CCCC3)nc(-c3ccccc3)nc21 |
| 147 nM | < 50% | < 50% | OCCCNc1nc(-c2ccccc2)nc2c1nnn2Cc1ccccc1C(F)(F)F |
| 54 nM | < 50% | < 50% | OCCNc1nc(-c2ccccc2)nc2c1nnn2Cc1ccccc1F |
| – | < 50% | < 50% | CC(O)CNc1nc(-c2ccccc2)nc2c1nnn2Cc1ccccc1C(F)(F)F (stereo not given) |
| 353 nM | < 50% | < 50% | CNc1nc(-c2ccccc2)nc2c1nnn2Cc1ccccc1 |
| 33 nM | < 50% | < 50% | OCCCNc1nc(-c2ccccc2)nc2c1nnn2Cc1ccccc1Cl |
| 7.8 nM | < 50% | < 50% | FC(F)(F)c1ccccc1Cn1nnc2c(NC3CC3)nc(-c3ccccc3)nc21 |
| 11 nM | < 50% | < 50% | c1ccc(Cn2nnc3c(NC4CCCC4)nc(-c4ccccc4)nc32)cc1 |
| 6.8 nM | < 50% | < 50% | FC(F)(F)c1ccccc1Cn1nnc2c(NC3CCCCC3)nc(-c3ccccc3)nc21 |

| Ki (Adenosine receptor A1) | inhibition [1] | inhibition [2] | SMILES |
| --- | --- | --- | --- |
| 38 nM | < 50% | < 50% | OCCNc1nc(-c2ccccc2)nc2c1nnn2Cc1ccccc1 |
| 11.3 nM | < 50% | < 50% | c1ccc(Cn2nnc3c(NC4CC4)nc(-c4ccccc4)nc32)cc1 |
| – | < 50% | < 50% | CCNc1nc(-c2ccccc2)nc2c1nnn2Cc1ccccc1C(F)(F)F |
| 21.4 nM | < 50% | < 50% | OCCCNc1nc(-c2ccccc2)nc2c1nnn2Cc1ccccc1 |
| 25 nM | < 50% | < 50% | CCCCCCNc1nc(-c2ccccc2)nc2c1nnn2Cc1ccccc1F |
| 1.15 nM | < 50% | < 50% | Fc1ccccc1Cn1nnc2c(NC3CCCCC3)nc(-c3ccccc3)nc21 |
| 4.8 nM | < 50% | < 50% | CC(O)CNc1nc(-c2ccccc2)nc2c1nnn2Cc1ccccc1F (stereo not given) |
| 101 nM | < 50% | < 50% | CCCNc1nc(-c2ccccc2)nc2c1nnn2Cc1ccccc1Cl |
| 116 nM | < 50% | < 50% | OCCNc1nc(-c2ccccc2)nc2c1nnn2Cc1ccccc1Cl |
| 463 nM | < 50% | < 50% | CCNc1nc(-c2ccccc2)nc2c1nnn2Cc1ccccc1Cl |
| – | < 50% | < 50% | CCCCCCNc1nc(-c2ccccc2)nc2c1nnn2Cc1ccccc1C(F)(F)F |
| 7.5 nM | < 50% | < 50% | CC(O)CNc1nc(-c2ccccc2)nc2c1nnn2Cc1ccccc1 (stereo not given) |
| 91 nM | < 50% | < 50% | CCNc1nc(-c2ccccc2)nc2c1nnn2Cc1ccccc1 |
| – | < 50% | < 50% | OCCNc1nc(-c2ccccc2)nc2c1nnn2Cc1ccccc1C(F)(F)F |
| 37 nM | < 50% | < 50% | CCCNc1nc(-c2ccccc2)nc2c1nnn2Cc1ccccc1 |
| 5 nM | < 50% | < 50% | c1ccc(Cn2nnc3c(NC4CCC4)nc(-c4ccccc4)nc32)cc1 |
| 3.7 nM | < 50% | < 50% | OCCCNc1nc(-c2ccccc2)nc2c1nnn2Cc1ccccc1F |
| 3.2 nM | < 50% | < 50% | CCCNc1nc(-c2ccccc2)nc2c1nnn2Cc1ccccc1F |

| SMILES | Ki (Adenosine receptor A1) | inhibition [1] | inhibition [2] |
| --- | --- | --- | --- |
| FC(F)(F)c1ccccc1Cn1nnc2c(NC3CCCC3)nc(-c3ccccc3)nc21 | 0.6 nM | < 50% | < 50% |
| Clc1ccccc1Cn1nnc2c(NC3CCCCC3)nc(-c3ccccc3)nc21 | 34 nM | < 50% | < 50% |
| CC(O)CNc1nc(-c2ccccc2)nc2c1nnn2Cc1ccccc1Cl (stereo not given) | 32 nM | < 50% | < 50% |
| CCCCCCNc1nc(-c2ccccc2)nc2c1nnn2Cc1ccccc1Cl | 31 nM | < 50% | < 50% |
| Clc1ccccc1Cn1nnc2c(NC3CCCC3)nc(-c3ccccc3)nc21 | 9 nM | < 50% | < 50% |
| CCCCNc1nc(-c2ccccc2)nc2c1nnn2Cc1ccccc1C(F)(F)F | 6.5 nM | < 50% | < 50% |
| CNc1nc(-c2ccccc2)nc2c1nnn2Cc1ccccc1Cl | 191 nM | < 50% | < 50% |
| Clc1ccccc1Cn1nnc2c(NC3CC3)nc(-c3ccccc3)nc21 | 11 nM | < 50% | < 50% |
| Clc1ccccc1Cn1nnc2c(NC3CCC3)nc(-c3ccccc3)nc21 | 24 nM | < 50% | < 50% |

Reference: ChEMBL document CHEMBL1144486, “Synthesis, biological activity and molecular modelling of new trisubstituted 8-azaadenines with high affinity for A1 adenosine receptors” (Eur J Med Chem, 2007)
